Here are results for 167 variants from the RNAGym collection of RNA variant scans (doi:10.1038/nmeth.2970).

The chains are these.
B1: NELF-E aptamer (parent)
chain: CCCAACGACUGCCGAGCGAGAUUACGCUUGAGCGCCCCACUGAGGAUGCCCACGGGCGAUUGGGGCACGG

In this data set the parent is B1. The experiment in a line: HiTS-RAP. The conditions noted are these: with NELF-E (Drosophila). The method, boiled down:
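Aptamer DNA templates bearing a T7 promoter and a ter site were sequenced on an Illumina GAIIx flowcell. T7 RNA polymerase then transcribed them in situ, and GST-Tus halted transcription over 30 minutes at 37°C. After a 30-minute room-temperature equilibration with NELF-E-mOrange at 0.064 to 1000 nM in HEPES binding buffer, clusters were imaged, using only the first binding curve. Intensities normalised to sequencing intensity were averaged per sequence and fitted with weighted Hill fits to give Kd, retaining only fits whose variance stayed under 1,000,000.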
For A8U U23C, the Kd was found to be 5.3 nM.

For A8U U23G, the Kd amounted to 6.17 nM.

Regarding A8G A52U, the Kd worked out at 15.5 nM.

A8G A52G: the Kd was determined as 4.33 nM.

A8U G55A: the Kd turned out to be 8.25 nM.

Turning to A8U G55U, the Kd amounted to 7.57 nM.

Turning to G7U G62A, the Kd was determined as 25.2 nM.

In the case of G7U G62U, the Kd is 7.8 nM.

As to A8G C51U, the Kd is 6.89 nM.

For the variant A8U A31G, the equilibrium dissociation constant (Kd) amounted to 8.05 nM.

As to A8U A31U, the Kd is 7.11 nM.

Take A8G C13G: the Kd was determined as 5.95 nM.

For the variant A8G C13U, the Kd was determined as 4.41 nM.

Turning to A8G C13A, the dissociation constant (Kd) worked out at 6.62 nM.

Turning to A8U U41C, the Kd was 85.6 nM.

Take A8U U41G: the Kd was found to be 6.19 nM.

For G7U G44U, the Kd was 16.7 nM.

Take A8U U22G: the Kd came out at 6.1 nM.

For A8U U22C, the dissociation constant (Kd) was 5.14 nM.

As to A8G G32A, the Kd was found to be 5.07 nM.

Regarding A8G G11A, the Kd turned out to be 6.3 nM.

Consider A8G G11U, for which the Kd worked out at 6.74 nM.

As to G7U U10A, the Kd worked out at 7.85 nM.

Consider G7U U10C, for which the Kd was found to be 5.96 nM.

Consider G7U U10G, for which the Kd came out at 5.68 nM.

G7U G45A: the Kd came to 21.8 nM.

Regarding C9G A46U, the Kd was determined as 68.3 nM.

For C9G A46G, the Kd amounted to 47.4 nM.

As for C9G A59G, the Kd was determined as 64.3 nM.

C9G A59U: the Kd came to 30.4 nM.

For the variant A8G C37U, the Kd is 10.1 nM.

For G7U A46G, the dissociation constant Kd came out at 56 nM.

A8U: the Kd was determined as 5.54 nM.

For the variant A8C, the Kd was found to be 6.72 nM.

Regarding A8G, the Kd was 5.44 nM.

As for G7U G30U, the Kd turned out to be 7.92 nM.

In the case of G7U G30A, the Kd came to 6.35 nM.

Take G7U A19U: the Kd was found to be 6.31 nM.

Regarding G7U A19G, the Kd worked out at 6.23 nM.

Take A8G A59U: the Kd stood at 57.1 nM.

In the case of A8G A59G, the Kd turned out to be 89.2 nM.

On to G7U G11U, for which the Kd worked out at 6.5 nM.

Take G7U G11A: the Kd worked out at 6.15 nM.

With C9G A52U, the Kd is 14.9 nM.

For C9G A52G, the Kd stood at 4.79 nM.

Take C9G A52C: the Kd was found to be 7.38 nM.

As to G7U A52G, the Kd came to 4.13 nM.

In the case of G7U A52U, the dissociation constant Kd came out at 19.3 nM.

As to A8U G26A, the Kd came out at 4.2 nM.

For the variant A8U G62A, the Kd is 19.2 nM.

As for A8U G62U, the equilibrium dissociation constant (Kd) worked out at 10 nM.

With G7U C50U, the Kd amounted to 9.77 nM.

Turning to A8G C57U, the Kd is 6 nM.

On to G7U A15U, for which the Kd is 6 nM.

Consider G7U A15G, for which the Kd amounted to 5.56 nM.

Regarding G7U C51U, the Kd stood at 7.54 nM.

Take G7U C53U: the Kd stood at 4.6 nM.

As for A8U C40G, the Kd turned out to be 8.55 nM.

With G7U U29C, the Kd was 6.86 nM.

For G7U U29G, the Kd amounted to 6.33 nM.

G7U U29A: the Kd was 5.71 nM.

With A8U A46G, the Kd is 50 nM.

Regarding A8U A46U, the dissociation constant Kd was 43.1 nM.

For the variant C9A U22G, the Kd was 3.88 nM.

Take G7U C12U: the Kd amounted to 5.94 nM.

Consider G7U C12G, for which the Kd was determined as 6.89 nM.

On to A8G C9U, for which the dissociation constant (Kd) was found to be 5.53 nM.

Regarding A8G C9G, the Kd was determined as 5.53 nM.

As for A8G C9A, the Kd stood at 7.04 nM.

For the variant G7U U28G, the Kd was found to be 8.81 nM.

As to G7U U28A, the Kd turned out to be 5.51 nM.

Regarding G7U U28C, the Kd is 9.32 nM.

With C9G A24G, the Kd turned out to be 5.84 nM.

Regarding C9G A24U, the Kd came out at 7.67 nM.

For A8G A19U, the dissociation constant (Kd) was found to be 5.53 nM.

In the case of A8G A19G, the Kd is 5.51 nM.

Regarding A8U G63U, the Kd turned out to be 11.1 nM.

On to A8U G63A, for which the equilibrium dissociation constant (Kd) worked out at 15.3 nM.

Consider A8G G63U, for which the Kd is 11 nM.

Consider A8G G63A, for which the Kd turned out to be 16.1 nM.

For G7U G18A, the Kd was determined as 5.43 nM.

As to G7U G18U, the Kd came out at 6.84 nM.

For the variant A8U C57U, the Kd came out at 5.42 nM.

With A8U C33U, the Kd was 6.3 nM.

For the variant G7A U41G, the Kd amounted to 6.05 nM.

In the case of A8G G58U, the Kd turned out to be 20.1 nM.

Turning to A8G C49U, the Kd amounted to 16.8 nM.

Consider A8G U41G, for which the Kd was 6.37 nM.

On to G7U C27U, for which the Kd worked out at 5.11 nM.

For G7U C27G, the Kd was determined as 5.97 nM.

Regarding A8U A43U, the Kd came to 104 nM.

For the variant A8U A43G, the Kd was 25.7 nM.

G7C G11U: the Kd was 7.68 nM.

For A8U C35U, the Kd was 12.5 nM.

As to G7U G34A, the Kd is 7.85 nM.

Consider G7U G34U, for which the dissociation constant Kd was 7.8 nM.

For C9A U10G, the Kd was determined as 5.43 nM.

Regarding A8G C17U, the Kd was 4.94 nM.

As to A8G C17G, the dissociation constant (Kd) turned out to be 5.53 nM.

In the case of G7U C66U, the Kd was 6.12 nM.

Regarding A8U G42A, the Kd was found to be 71.2 nM.

For the variant A8G G64A, the Kd was 7.44 nM.

Take A8U U10G: the dissociation constant Kd came out at 5.41 nM.

As to A8U U10C, the Kd is 5.96 nM.

Take A8U U10A: the Kd stood at 6.91 nM.

For A8C C13G, the Kd was 6.73 nM.

C9G A67U: the Kd was 8.77 nM.

Turning to C9G A67G, the Kd was found to be 6.17 nM.

With G7U G16A, the Kd came out at 6.97 nM.

In the case of G7U G16U, the Kd was 7.06 nM.

Turning to A8G A31U, the Kd turned out to be 5.68 nM.

Consider A8G A31G, for which the dissociation constant (Kd) is 7.13 nM.

A8U A15U: the dissociation constant Kd was 7.15 nM.

On to A8U A15G, for which the Kd stood at 5.78 nM.

Turning to A8G C36U, the Kd worked out at 6.33 nM.

For C9G C12U, the Kd was determined as 5.9 nM.

Turning to C9G C12A, the Kd amounted to 4.67 nM.

As to C9G C12G, the dissociation constant Kd was found to be 5.75 nM.

For the variant A8U G44U, the Kd was determined as 25.7 nM.

Consider A8U C27U, for which the Kd turned out to be 4.24 nM.

Take A8G U61A: the Kd came to 29.3 nM.

As for A8G U61C, the Kd turned out to be 70.8 nM.

Turning to A8U C51U, the Kd turned out to be 10.8 nM.

Regarding A8G C12U, the Kd came out at 5.09 nM.

On to A8G C12G, for which the Kd was 5.74 nM.

G7U A31U: the equilibrium dissociation constant (Kd) came to 5.33 nM.

As for G7U A31G, the Kd stood at 7.34 nM.

Take G7U C9U: the dissociation constant (Kd) was determined as 6.52 nM.

For G7U C9G, the Kd came to 6.28 nM.

As for G7U G65U, the Kd was 7.38 nM.

Consider G7U G65A, for which the Kd turned out to be 4.96 nM.

With A8G A21U, the dissociation constant (Kd) is 5.17 nM.

Take A8G A21G: the Kd is 6.28 nM.

In the case of A8U C17G, the Kd amounted to 6.07 nM.

For A8U C17U, the Kd is 5.13 nM.

Turning to G7U C35U, the dissociation constant Kd turned out to be 8.9 nM.

With G7U C35A, the Kd worked out at 8.62 nM.

With A8G G44A, the Kd came out at 39.3 nM.

As to G7U G32A, the Kd amounted to 4.74 nM.

G7U A8C: the Kd was determined as 7.45 nM.

Consider G7U A8U, for which the Kd stood at 6.38 nM.

On to G7U A8G, for which the Kd was 5.66 nM.

A8G G20U: the Kd stood at 6.35 nM.

Turning to A8G G20A, the Kd was found to be 5.52 nM.

Regarding G7U G64U, the dissociation constant Kd stood at 7.33 nM.

In the case of G7U G64A, the Kd is 8.36 nM.

Regarding G7U U41G, the Kd worked out at 6.05 nM.

As to G7U U41A, the Kd was determined as 64.3 nM.

G7U U41C: the Kd was determined as 91.2 nM.

As for A8G U29C, the Kd stood at 5.69 nM.

On to A8G U29A, for which the Kd came out at 7.95 nM.

With A8G U29G, the Kd came out at 5.77 nM.

On to G7U C37U, for which the dissociation constant Kd came out at 10.5 nM.

Turning to G7U C37G, the dissociation constant (Kd) was determined as 11.1 nM.

Regarding G7U C37A, the dissociation constant Kd stood at 20.8 nM.

A8U A52U: the Kd came out at 17.4 nM.

For the variant A8U A52G, the Kd was determined as 5.67 nM.

With A8U G18U, the Kd is 5.91 nM.

Turning to A8U G18A, the Kd turned out to be 5.68 nM.

In the case of A8G A39U, the Kd is 21.7 nM.

Regarding A8G A39G, the Kd stood at 12.8 nM.

In the case of A8G C53U, the Kd stood at 4.94 nM.

As to A8U C37U, the dissociation constant (Kd) turned out to be 13.2 nM.

For A8U C37A, the dissociation constant Kd is 22.1 nM.

Consider A8G G26A, for which the Kd was determined as 4.49 nM.

For G7U G48A, the dissociation constant Kd turned out to be 12 nM.

As to G7U A67U, the Kd stood at 9.65 nM.

The term Kd denotes the concentration at which binding is half-saturated.
